Source: ChEMBL document CHEMBL4406918, “Inhibitory Effects of Multivalent Polypeptides on the Proliferation and Metastasis of Breast Cancer Cells” (ACS Med Chem Lett, 2019)
Active and inactive are the calls of the source. The rule behind the calls is not given here. Where a SMILES comes first, the peptide text is derived from it.

Tests used:
4T1 [1] = assay: Antiinvasive activity in mouse 4T1 cells assessed as inhibition of cell invasion at 0.2 mM incubated for 24 hrs by crystal violet staining based matrigel invasion assay relative to control; assay type: functional; conditions: 4T1, 24 h
Procedure, shortened: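 4T1 cells, Matrigel-coated Transwell invasion with 0.2 mM compound. Invasion rate comes from counting cells on the underside of the Matrigel-coated porous membrane, relative to untreated control. Mean ± SD, n = 3.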

[2] = Toxicity in BALB/c mouse xenografted with mouse 4T1 cells assessed as change in serum creatinine level at 10 mg/kg administered intratumorally and measured after 24 days; assay type: organism-based; conditions: in vivo, other, 576 h
[3] = Toxicity in BALB/c mouse xenografted with mouse 4T1 cells assessed as change in blood urea nitrogen level at 10 mg/kg administered intratumorally and measured after 24 days; assay type: organism-based; conditions: in vivo, other, 576 h
4T1 [4] = assay: Antitumour activity against mouse 4T1 cells xenografted in BALB/c mouse assessed as increase in damage of tumor tissue at 10 mg/kg administered intratumorally and measured after 24 days by H and E staining based inverted optical microscopic method; assay type: functional, organism-based
Procedure, shortened: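 Tumours from 4T1-bearing BALB/c mice given 6 doses of 10 mg/kg (saline control) were sectioned and stained with H&E, plus CD31, Ki-67 and TUNEL.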

[5] = Stability in fetal bovine serum assessed as drug degradation measured for 4 hrs by RP-HPLC analysis; assay type: ADME, cell-free, Bos taurus; conditions: cattle, read-out: Drug degradation
Procedure, shortened: (§1)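 Peptides incubated in serum for up to 12 h. Degradation is followed as the percentage of intact YSL remaining at time points including 4 and 12 h.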

[6] = Stability in fetal bovine serum assessed as drug degradation measured for 12 hrs by RP-HPLC analysis; assay type: ADME, cell-free, Bos taurus; conditions: cattle, read-out: Drug degradation; procedure, shortened: as §1
4T1 [7] = assay: Antiproliferative activity against mouse 4T1 cells at 0.1 mM incubated for 24 hrs by MTT assay; assay type: functional, cell-based
4T1 [8] = assay: Antiproliferative activity against mouse 4T1 cells assessed as cell death at 0.2 mM incubated for 24 hrs by MTT assay relative to control; assay type: functional
Procedure, shortened: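 Mouse 4T1 breast cancer cells exposed for 24 h (doses include 0.1 and 0.2 mM), then read by MTT for viability or cell death. Mean ± SD, n = 6.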

Erythrocyte = assay: Hemolytic activity in BALB/c mouse RBC at 3.2 mM incubated for 2 hrs by UV-Vis spectrophotometric analysis; assay type: ADME, cell-based; conditions: 3200 µM
Procedure, shortened: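 Hemolysis assay on red blood cells with dendrimers up to 3.2 mM. Result is expressed as hemolysis rate, with under 5% taken as acceptable.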

4T1 [9] = assay: Induction of apoptosis in mouse 4T1 cells at 0.8 mM incubated for 24 hrs by PI staining based inverted microscopic method; assay type: functional, cell-based
Procedure, shortened: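 Live–dead staining of 4T1 cells after 24 h exposure, with PI uptake imaged microscopically. A higher 0.8 mM dose was also tested.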

4T1 [10] = assay: Induction of cell cycle arrest in mouse 4T1 cells assessed as accumulation at G0/G1 phase at 0.4 mM incubated for 24 hrs by PI staining based flow cytometric analysis (reference value: 37.78%); assay type: functional
4T1 [11] = assay: Induction of cell cycle arrest in mouse 4T1 cells assessed as accumulation at S phase at 0.4 mM incubated for 24 hrs by PI staining based flow cytometric analysis (Rvb =42.35%); assay type: functional
4T1 [12] = assay: Induction of cell cycle arrest in mouse 4T1 cells assessed as accumulation at G2/M phase at 0.4 mM incubated for 24 hrs by PI staining based flow cytometric analysis (reference value: 19.82%); assay type: functional
4T1 [13] = assay: Induction of apoptosis in mouse 4T1 cells assessed as viable cells at 0.4 mM incubated for 24 hrs by Annexin V-FITC/PI based FACS analysis (reference value: 92.2%); assay type: functional; conditions: 4T1, 24 h, read-out: Activity
4T1 [14] = assay: Induction of apoptosis in mouse 4T1 cells assessed as early apoptotic cells at 0.4 mM incubated for 24 hrs by Annexin V-FITC/PI based FACS analysis (reference value: 0.76%); assay type: functional
4T1 [15] = assay: Induction of apoptosis in mouse 4T1 cells assessed as late apoptotic cells at 0.4 mM incubated for 24 hrs by Annexin V-FITC/PI based FACS analysis (reference value: 6.62%); assay type: functional
4T1 [16] = assay: Induction of apoptosis in mouse 4T1 cells assessed as necrotic cells at 0.4 mM incubated for 24 hrs by Annexin V-FITC/PI based FACS analysis (reference value: 0.47%); assay type: functional
4T1 [17] = assay: Inhibition of cell migration in mouse 4T1 cells assessed as wound closure rate at 0.2 mM measured up to 36 hrs by inverted optical microscopic method based wound healing assay (reference value: 82%); assay type: functional; design: scale not given: the % may be the effect or the level left
4T1 [18] = assay: Inhibition of cell migration in mouse 4T1 cells assessed as migration frequency at 0.2 mM incubated for 24 hrs by crystal violet staining based transwell assay relative to control; assay type: functional; design: scale not given: the % may be the effect or the level left
Procedure, shortened: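 4T1 cells, Transwell migration with 24 h exposure to 0.2 mM. Migration rate comes from counting cells on the bottom of the porous membrane. Mean ± SD, n = 3.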

4T1 [19] = assay: Inhibition of metastasis in mouse 4T1 cells assessed as disruption in F-actin arrangement at 0.2 mM incubated for 24 hrs by Hoechst 33342 staining based confocal laser scanning microscopic method; assay type: functional, cell-based
Procedure, shortened: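 After 24 h at 0.2 mM, 4T1 cells were stained for F-actin with Alexa Fluor 488 phalloidin and for nuclei with Hoechst 33342, then imaged by fluorescence for cytoskeletal arrangement and cell morphology.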

4T1 [20] = assay: Antitumour activity against mouse 4T1 cells xenografted in BALB/c mouse assessed as inhibition in tumor growth at 10 mg/kg administered intratumorally and measured every 3 days for 24 days; assay type: functional, organism-based
Procedure, shortened: (§2)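 BALB/c mice bearing subcutaneous 4T1 tumours received 6 doses of 10 mg/kg, with equal YSL-monomer molar amounts across compounds and saline as control. Tumour volume growth curves and body weights were tracked. Mean ± SD, n = 5.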

4T1 [21] = assay: Antitumour activity against mouse 4T1 cells xenografted in BALB/c mouse assessed as reduction in number of lung tumor metastatic nodules at 10 mg/kg administered intratumorally and measured after 24 days by H and E staining based inverted optical microscopic method; assay type: functional, organism-based
Procedure, shortened: (§3)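 After 6 doses of 10 mg/kg to 4T1 tumour-bearing BALB/c mice (saline control), lungs were photographed whole and examined histopathologically for the number and size of metastatic nodules.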

4T1 [22] = assay: Antitumour activity against mouse 4T1 cells xenografted in BALB/c mouse assessed as reduction in size of lung tumor metastatic nodules at 10 mg/kg administered intratumorally and measured after 24 days by H and E staining based inverted optical microscopic method; assay type: functional, organism-based; procedure, shortened: as §3
[23] = Toxicity in BALB/c mouse xenografted with mouse 4T1 cells assessed as induction of morphological lesions in liver at 10 mg/kg administered intratumorally and measured after 24 days by H and E staining based inverted optical microscopic method; assay type: organism-based; conditions: in vivo, other, 576 h
[24] = Toxicity in BALB/c mouse xenografted with mouse 4T1 cells assessed as induction of morphological lesions in heart at 10 mg/kg administered intratumorally and measured after 24 days by H and E staining based inverted optical microscopic method; assay type: organism-based; conditions: in vivo, other, 576 h
[25] = Toxicity in BALB/c mouse xenografted with mouse 4T1 cells assessed as induction of morphological lesions in spleen at 10 mg/kg administered intratumorally and measured after 24 days by H and E staining based inverted optical microscopic method; assay type: organism-based; conditions: in vivo, other, 576 h
[26] = Toxicity in BALB/c mouse xenografted with mouse 4T1 cells assessed as induction of morphological lesions in kidney at 10 mg/kg administered intratumorally and measured after 24 days by H and E staining based inverted optical microscopic method; assay type: organism-based; conditions: in vivo, other, 576 h
[27] = Toxicity in BALB/c mouse xenografted with mouse 4T1 cells assessed as change in body weight at 10 mg/kg administered intratumorally and measured after 24 days; assay type: organism-based; conditions: in vivo, other, 576 h; procedure, shortened: as §2

In the case of `COC(=O)[C@H](CC(C)C)NC(=O)[C@H](CO)NC(=O)[C@@H](N)Cc1ccc(O)cc1` (H-Tyr-Ser-Leu-OMe), the inhibition at 200 µM (4T1 [1]) is reported as 92%, the Activity [2] is reported as “Non-Toxic” and the Activity [3] is reported as “Non-Toxic”. The Activity (4T1 [4]) was “Active”, the metabolised at 4 h [5] was 60% and the metabolised at 12 h [6] was 100%. For the same compound, the Activity (4T1 [7]) was “inactive”, the Activity (4T1 [8]) was 2% and the Activity (Erythrocyte) was “Non-Toxic”. The Activity (4T1 [9]) was “Active”, the Activity (4T1 [10]) was 37.41% and the Activity (4T1 [11]) was 42.35%. It also gave an Activity (4T1 [12]) of 48.48%, a viability at 400 µM (4T1 [13]) of 87.6% and an Activity (4T1 [14]) of 0.88%. For the same compound, the Activity (4T1 [15]) was 10.3%, the Activity (4T1 [16]) was 1.23% and the Activity (4T1 [17]) was 80%. For the same compound, the Activity (4T1 [18]) was 82%, the “F-actin disruption (qualitative)” value (4T1 [19]) was “Active” and the Activity (4T1 [20]) was “Active”. The Activity (4T1 [21]) was “Active”, the Activity (4T1 [22]) was “Active” and the Activity [23] was “Non-Toxic”. For the same compound, the Activity [24] was “Non-Toxic”, the Activity [25] was “Non-Toxic” and the Activity [26] was “Non-Toxic”. The Activity [27] was “Non-Toxic”.
